Measured values: ChEMBL document CHEMBL1132449, “Pyrroloquinoxaline derivatives as high-affinity and selective 5-HT(3) receptor agonists: synthesis, further structure-activity relationships, and biological studies” (J Med Chem, 1999)

Columns and labels:
[1] = biological target: T1, 5-hydroxytryptamine receptor 4 (Cavia porcellus, UniProt O70528); test: The compound was tested for the binding affinity against 5-hydroxytryptamine 4 receptor using [3H]GR-113808 as radioligand.
[2] = biological target: T2, 5-hydroxytryptamine receptor 2C (Rattus norvegicus, UniProt P08909); test: The compound was tested for the binding affinity against 5-hydroxytryptamine 2C receptor using [3H]Mesulergine as radioligand.
T2 sequence (P08909 whole entry): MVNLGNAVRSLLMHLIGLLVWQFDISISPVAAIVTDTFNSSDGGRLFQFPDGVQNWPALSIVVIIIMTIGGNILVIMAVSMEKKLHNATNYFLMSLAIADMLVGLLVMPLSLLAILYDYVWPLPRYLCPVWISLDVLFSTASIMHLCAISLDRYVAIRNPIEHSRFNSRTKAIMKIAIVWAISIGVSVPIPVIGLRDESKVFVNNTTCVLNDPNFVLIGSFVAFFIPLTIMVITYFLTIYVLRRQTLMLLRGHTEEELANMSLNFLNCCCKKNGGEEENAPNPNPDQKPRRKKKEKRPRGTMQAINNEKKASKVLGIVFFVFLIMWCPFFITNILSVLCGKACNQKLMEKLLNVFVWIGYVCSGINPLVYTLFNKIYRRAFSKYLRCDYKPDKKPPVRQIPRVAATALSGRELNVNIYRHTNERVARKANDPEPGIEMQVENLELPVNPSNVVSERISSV

[3] = biological target: T3, Serotonin 3 (5-HT3) receptor (Rattus norvegicus, UniProt P35563+Q9JJ16); test: The compound was tested for binding affinity against 5-hydroxytryptamine 3 receptor from NG108-15 cells using [3H]zacopride as radioligand; format: cell-based
T3 sequence (P35563 whole entry): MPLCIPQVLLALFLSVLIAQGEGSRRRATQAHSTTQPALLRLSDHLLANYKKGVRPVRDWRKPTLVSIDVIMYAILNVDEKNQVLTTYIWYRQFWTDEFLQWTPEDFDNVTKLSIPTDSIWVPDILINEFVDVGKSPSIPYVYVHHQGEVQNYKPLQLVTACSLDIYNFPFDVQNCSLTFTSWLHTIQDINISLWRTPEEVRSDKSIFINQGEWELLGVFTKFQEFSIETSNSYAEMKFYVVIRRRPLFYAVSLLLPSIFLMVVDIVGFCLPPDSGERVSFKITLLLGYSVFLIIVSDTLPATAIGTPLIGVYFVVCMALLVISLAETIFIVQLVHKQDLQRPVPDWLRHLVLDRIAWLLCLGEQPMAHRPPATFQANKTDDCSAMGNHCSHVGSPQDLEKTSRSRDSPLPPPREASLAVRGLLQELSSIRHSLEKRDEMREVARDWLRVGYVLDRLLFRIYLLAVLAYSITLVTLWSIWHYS
T3 sequence (Q9JJ16 whole entry): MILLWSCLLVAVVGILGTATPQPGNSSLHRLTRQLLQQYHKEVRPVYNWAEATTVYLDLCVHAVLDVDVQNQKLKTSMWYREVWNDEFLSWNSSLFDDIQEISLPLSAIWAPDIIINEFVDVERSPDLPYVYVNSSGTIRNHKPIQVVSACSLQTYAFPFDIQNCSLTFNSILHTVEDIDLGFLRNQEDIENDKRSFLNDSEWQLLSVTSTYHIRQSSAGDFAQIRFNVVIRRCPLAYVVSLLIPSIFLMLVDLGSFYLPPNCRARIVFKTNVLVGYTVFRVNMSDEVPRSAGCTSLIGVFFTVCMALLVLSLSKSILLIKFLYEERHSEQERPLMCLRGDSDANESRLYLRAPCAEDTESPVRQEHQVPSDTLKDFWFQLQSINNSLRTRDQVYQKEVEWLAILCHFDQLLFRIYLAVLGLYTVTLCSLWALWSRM
Method in brief: (§1)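 NG108-15 cells were grown in DMEM with 10% inactivated FCS plus HAT at 37 °C, 10% CO2, harvested by shaking and pelleted. About 420 000 cells/sample in 50 mM Tris HCl pH 7.5 with 25 mM NaCl were incubated with 0.4 nM (final) [3H]zacopride for 60 min at 25 °C, then filtered and counted. IC50 is mean ± SEM of three determinations.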

NG108-15 [4] = test: The compound was tested for efficacy against 5-Hydroxytryptamine 3 receptor by measuring [14C]guanidinium uptake on NG108-15 cells.; A = Agonist; format: functional, cell-based; conditions: filed as agonist
Method in brief: (§2)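 NG108-15 cells, grown 2 days, were washed in HEPES saline pH 7.4. They were exposed 10 min at 37 °C to buffer (135 mM NaCl, 10 mM guanidinium) with […] [14C]guanidinium, 1 mM 5-HT, […] and/or 8 drug concentrations. Cells were washed in ice-cold choline buffer, dissolved in NaOH and counted by scintillation. Assays run in triplicate.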

[5] = biological target: T4, 5-hydroxytryptamine receptor 1B (Rattus norvegicus, UniProt P28564); test: The compound was tested for the binding affinity against 5-hydroxytryptamine 1B receptor using [3H]5-HT as radioligand.
T4 sequence (P28564 whole entry): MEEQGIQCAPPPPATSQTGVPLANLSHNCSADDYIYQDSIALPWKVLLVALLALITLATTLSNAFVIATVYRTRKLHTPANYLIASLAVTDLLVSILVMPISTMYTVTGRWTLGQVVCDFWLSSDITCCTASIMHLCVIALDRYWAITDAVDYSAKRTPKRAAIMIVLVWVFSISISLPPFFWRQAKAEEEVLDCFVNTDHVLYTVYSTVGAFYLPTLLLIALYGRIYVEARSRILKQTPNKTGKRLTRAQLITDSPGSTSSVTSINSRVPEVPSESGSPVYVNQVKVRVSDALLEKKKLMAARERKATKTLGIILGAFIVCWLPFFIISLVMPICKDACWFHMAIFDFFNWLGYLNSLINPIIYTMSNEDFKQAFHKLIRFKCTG

[6] = biological target: T3, Serotonin 3 (5-HT3) receptor; test: The compound was tested for the binding affinity against 5-hydroxytryptamine 3 receptor using [3H]zacopride as radioligand.; format: protein-complex assay
[7] = The compound was tested for brain to plasma partition in rat.; format: ADME, organism-based; conditions: brain and plasma, read-out: AUC ratio
Method in brief: (§3)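 Male CD-COBS rats (175-200 g) received hydrochloride salts in saline i.v. at 5 mg/kg and were killed 60, 120 and 180 min after dosing. Plasma and brain levels were measured by HPLC-UV (254 nm) after liquid-liquid or solid-phase extraction with an internal standard. The ratio is brain-to-plasma AUC_t, 2-3 rats per point.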

[8] = biological target: T3, Serotonin 3 (5-HT3) receptor; test: Binding affinity against 5-hydroxytryptamine 3 (5-HT3) receptor from rat cortical homogenate using [3H]zacopride as radioligand
Method in brief: (§4)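 Male rat cortices, stored at -80 °C, were homogenized in ice-cold 25 mM Tris HCl pH 7.4 and spun at 50000g. Membranes were preincubated 10 min at 37 °C, washed, and resuspended with 10 µM pargyline (10 mg tissue/sample). They were incubated with 0.4 nM (final) [3H]zacopride for 30 min at 25 °C, filtered through PEI-treated GF/B and counted. IC50 came from dose-inhibition curves, mean ± SEM of three determinations.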

[9] = biological target: T5, 5-hydroxytryptamine receptor 2A (Rattus norvegicus, UniProt P14842); test: The compound was tested for the binding affinity against 5-hydroxytryptamine 2A receptor using [3H]ketanserin as radioligand.
T5 sequence (P14842 whole entry): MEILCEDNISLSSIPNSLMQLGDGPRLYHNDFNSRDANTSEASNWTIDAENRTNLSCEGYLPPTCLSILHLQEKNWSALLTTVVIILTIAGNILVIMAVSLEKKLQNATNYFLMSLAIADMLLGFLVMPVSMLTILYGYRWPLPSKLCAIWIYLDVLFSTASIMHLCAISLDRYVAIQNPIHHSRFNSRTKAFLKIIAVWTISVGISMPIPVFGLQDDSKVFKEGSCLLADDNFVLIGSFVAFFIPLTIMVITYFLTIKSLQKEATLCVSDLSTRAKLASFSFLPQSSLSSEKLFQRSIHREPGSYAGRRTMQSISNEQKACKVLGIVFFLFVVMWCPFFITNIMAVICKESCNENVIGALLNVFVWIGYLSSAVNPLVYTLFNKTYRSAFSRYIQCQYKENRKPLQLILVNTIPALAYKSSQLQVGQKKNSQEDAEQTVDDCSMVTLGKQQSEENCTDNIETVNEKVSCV

[10] = biological target: Serotonin 3 (5-HT3) receptor; test: Effective concentration against 5-Hydroxytryptamine 3 receptor by measuring [14C]guanidinium uptake on NG108-15 cells.; format: functional, cell-based
[11] = biological target: T3, Serotonin 3 (5-HT3) receptor; test: The compound was tested for binding affinity against 5-hydroxytryptamine 3 receptor from rat cortical homogenate using [3H]zacopride as radioligand; not active; method in brief: as §4
NG108-15 [12] = test: The compound was tested for efficacy against 5-Hydroxytryptamine 3 receptor by measuring [14C]guanidinium uptake on NG108-15 cells; A= agonist; format: functional, cell-based; conditions: filed as agonist; method in brief: as §2
[13] = biological target: T1, 5-hydroxytryptamine receptor 4; test: The compound was tested for the binding affinity against 5-hydroxytryptamine 4 receptor using [3H]GR-113808 as radioligand
Method in brief: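 Male guinea pig striatal membranes, washed and preincubated at 37 °C, were incubated with 0.1 nM (final) [3H]GR113808 for 30 min at 37 °C.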

NG108-15 [14] = test: The compound was tested for efficacy against 5-Hydroxytryptamine 3 receptor by measuring [14C]guanidinium uptake on NG108-15 cells; PA=Partial agonist; format: functional, cell-based; conditions: filed as partial agonist; method in brief: as §2
[15] = biological target: T3, Serotonin 3 (5-HT3) receptor; test: The compound was tested for binding affinity against 5-hydroxytryptamine 3 receptor from NG108-15 cells (using [3H]zacopride as radioligand); format: cell-based; method in brief: as §1
[16] = biological target: T4, 5-hydroxytryptamine receptor 1B; test: The compound was tested for the binding affinity against 5-hydroxytryptamine 1B receptor using [3H]5-HT as radioligand
[17] = biological target: T3, Serotonin 3 (5-HT3) receptor; test: The compound was tested for the binding affinity against 5-hydroxytryptamine 3 receptor using [3H]zacopride as radioligand; format: protein-complex assay
[18] = The compound was tested for brain to plasma partition in rat; format: ADME, organism-based; conditions: brain and plasma, read-out: AUC ratio; method in brief: as §3
[19] = biological target: T6, 5-hydroxytryptamine receptor 1A (Rattus norvegicus, UniProt P19327); test: The compound was tested for the binding affinity against 5-hydroxytryptamine 1A receptor using [3H]8-OH-DPAT as radioligand.
T6 sequence (P19327 whole entry): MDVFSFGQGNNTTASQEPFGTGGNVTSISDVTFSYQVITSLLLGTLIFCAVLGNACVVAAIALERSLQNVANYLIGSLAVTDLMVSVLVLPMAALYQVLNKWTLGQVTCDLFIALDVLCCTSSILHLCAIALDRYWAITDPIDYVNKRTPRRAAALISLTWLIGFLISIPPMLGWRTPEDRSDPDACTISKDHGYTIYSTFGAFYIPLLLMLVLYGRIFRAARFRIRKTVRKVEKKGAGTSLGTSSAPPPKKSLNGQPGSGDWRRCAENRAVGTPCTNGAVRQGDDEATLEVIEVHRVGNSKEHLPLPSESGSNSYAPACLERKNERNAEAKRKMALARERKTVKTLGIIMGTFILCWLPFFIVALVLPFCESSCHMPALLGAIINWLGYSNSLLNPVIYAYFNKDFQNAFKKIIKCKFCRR

[20] = biological target: T5, 5-hydroxytryptamine receptor 2A; test: The compound was tested for the binding affinity against 5-hydroxytryptamine 2A receptor using [3H]ketanserin as radioligand
[21] = biological target: T2, 5-hydroxytryptamine receptor 2C; test: The compound was tested for the binding affinity against 5-hydroxytryptamine 2C receptor using [3H]mesulergine as radioligand
NG108-15 [22] = test: The compound was tested for efficacy against 5-Hydroxytryptamine 3 receptor by measuring [14C]guanidinium uptake on NG108-15 cells.; PA=Partial agonist; format: functional, cell-based; conditions: filed as partial agonist; method in brief: as §2

T1 sequence (O70528 whole entry): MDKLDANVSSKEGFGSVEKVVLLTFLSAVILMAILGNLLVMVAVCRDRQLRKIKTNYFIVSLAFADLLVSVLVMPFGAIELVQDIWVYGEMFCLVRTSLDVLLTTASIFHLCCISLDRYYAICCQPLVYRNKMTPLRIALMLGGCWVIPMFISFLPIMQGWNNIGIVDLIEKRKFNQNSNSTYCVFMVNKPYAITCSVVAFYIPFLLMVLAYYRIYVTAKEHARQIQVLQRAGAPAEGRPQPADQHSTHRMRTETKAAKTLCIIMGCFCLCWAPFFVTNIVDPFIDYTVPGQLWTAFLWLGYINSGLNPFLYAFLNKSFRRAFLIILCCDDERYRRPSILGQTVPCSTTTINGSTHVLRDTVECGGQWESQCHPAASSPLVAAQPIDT

Structure (SMILES)	Ki [1] [µM]	Ki [2] [µM]	Ki [5] [µM]	Ki [6] [µM]	IC50 [8] [µM]	Ki [9] [µM]	EC50 [10] [µM]	Ki [19] [µM]	further results
Cc1cccc2nc(N3CCN(C)CC3)c3cccn3c12	> 10	> 10	0.398	0.000794	0.00079	0.501	0.0038	–	IC50 [3]: 0.00026 µM; Efficacy (NG108-15 [4]): Agonist; Kp [7]: 9.5
c1ccc(N2CCN(c3nc4ncccc4n4cccc34)CC2)cc1	–	–	–	–	–	–	–	–	IC50 [11]: Not Active
Cc1ccc2c(c1)nc(N1CCN(C)CC1)c1cccn12	–	–	–	–	0.018	–	0.014	–	Efficacy (NG108-15 [12]): Agonist
CN1CCN(c2nc3ncccc3n3cccc23)CC1	–	–	–	–	–	–	0.0017	0.0251	Ki [13]: > 10 µM; Efficacy (NG108-15 [14]): Partial agonist; IC50 [15]: 0.0093 µM; Ki [16]: 0.0251 µM; Ki [17]: 0.00251 µM; Kp [18]: 4.9; Ki [20]: > 10 µM; Ki [21]: 0.794 µM
Cc1cccc2nc(N3CCNCC3)c3cccn3c12	> 10	1	0.251	0.001	0.00113	1	0.0095	> 10	Efficacy (NG108-15 [22]): Partial agonist
